Our source for the ED50 and inhibition in vivo values is ChEMBL document CHEMBL3272168, “Benzodipyran derivatives with antiallergic activity” (1976).

Structures are written as SMILES.

The first assay relates to Rattus norvegicus. The assay can be described thus: Antiallergic activity in iv dosed sensitized Sprague-Dawley rat assessed as inhibition of passive cutaneous anaphylaxis. To be noted: read-out: ID50 (the source's name). The assay is classed as functional. Put shortly: (§1)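 Female Sprague-Dawley rats (80–100 g, groups of five) got 0.1 ml intradermal flank injections of rat anti-N. braziliensis reaginic serum, diluted 1 in 8 to 1 in 32. After 24 h they were challenged iv with worm antigen (25 mg/kg protein) plus Evans blue (25 mg/kg). Compound in saline was given iv with the challenge. Rats were killed at 30 min and dye spots graded 0–4. % inhibition = 100 − 100 × treated/control mean score. ID50 was interpolated from a log-dose plot.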
Consider `C=CCOc1cc2oc(C(=O)[O-])cc(=O)c2c2oc(C(=O)[O-])cc(=O)c12.[Na+].[Na+]`, for which the ED50 came to 0.62 mg/kg.

Regarding `COc1cc2oc(C(=O)[O-])cc(=O)c2c2oc(C(=O)[O-])cc(=O)c12.[Na+].[Na+]`, the ED50 worked out at 0.73 mg/kg.

Take `O=C([O-])c1cc(=O)c2cc3c(=O)cc(C(=O)[O-])oc3c([N+](=O)[O-])c2o1.[Na+].[Na+]`: the ED50 worked out at 1.6 mg/kg.

Take `CCc1c2oc(C(=O)[O-])cc(=O)c2c(C)c2c(=O)cc(C(=O)[O-])oc12.[Na+].[Na+]`: the ED50 was 0.03 mg/kg.

Take `CCCc1c(OC)c2c(=O)cc(C(=O)[O-])oc2c2c(=O)cc(C(=O)[O-])oc12.[Na+].[Na+]`: the ED50 worked out at 0.18 mg/kg.

Turning to `CCc1c2oc(C(=O)[O-])cc(=O)c2cc2c(=O)cc(C(=O)[O-])oc12.[Na+].[Na+]`, the ED50 was determined as 0.1 mg/kg.

Take `O=C([O-])c1cc(=O)c2c(o1)c(Cl)cc1c(=O)cc(C(=O)[O-])oc12.[Na+].[Na+]`: the ED50 was > 10 mg/kg.

`O=C([O-])c1cc(=O)c2c(cc(O)c3c(=O)cc(C(=O)[O-])oc32)o1.[Na+].[Na+]`: the ED50 was found to be 5 mg/kg.

`O=C([O-])c1cc(=O)c2c(ccc3c(=O)cc(C(=O)[O-])oc32)o1.[Na+].[Na+]`: the ED50 is 7.6 mg/kg.

`COc1c2c(=O)cc(C(=O)[O-])oc2cc2oc(C(=O)[O-])cc(=O)c12.[Na+].[Na+]`: the ED50 was 0.32 mg/kg.

`O=C([O-])c1cc(=O)c2cc3c(=O)cc(C(=O)[O-])oc3cc2o1.[Na+].[Na+]`: the ED50 worked out at 0.18 mg/kg.

For `O=C([O-])c1cc(=O)c2cc3oc(C(=O)[O-])cc(=O)c3cc2o1.[Na+].[Na+]`, the ED50 amounted to 0.68 mg/kg.

As to `CCCc1c2oc(C(=O)[O-])cc(=O)c2c(OC)c2c(=O)cc(C(=O)[O-])oc12.[Na+].[Na+]`, the ED50 turned out to be 0.1 mg/kg.

For `CCc1cc2c(=O)cc(C(=O)[O-])oc2c2c(=O)cc(C(=O)[O-])oc12.[Na+].[Na+]`, the ED50 turned out to be 10 mg/kg.

`Cc1c2oc(C(=O)[O-])cc(=O)c2cc2c(=O)cc(C(=O)[O-])oc12.[Na+].[Na+]`: the ED50 is 0.25 mg/kg.

Take `CCOCc1c2oc(C(=O)[O-])cc(=O)c2cc2c(=O)cc(C(=O)[O-])oc12.[Na+].[Na+]`: the ED50 was found to be 0.33 mg/kg.

For `CCOc1cc2oc(C(=O)[O-])cc(=O)c2c2oc(C(=O)[O-])cc(=O)c12.[Na+].[Na+]`, the ED50 is 0.38 mg/kg.

Take `CCCc1c2oc(C(=O)[O-])cc(=O)c2cc2c(=O)cc(C(=O)[O-])oc12.[Na+].[Na+]`: the ED50 was found to be 0.05 mg/kg.

Consider `O=C([O-])c1cc(=O)c2c(OCC(O)COc3cccc4oc(C(=O)[O-])cc(=O)c34)cccc2o1.[Na+].[Na+]` [CROMOLYN SODIUM], for which the ED50 came out at 1.2 mg/kg.

Consider `O=C([O-])c1cc(=O)c2c(o1)c1c(c3c(=O)cc(C(=O)[O-])oc32)OCC1.[Na+].[Na+]`, for which the ED50 is 0.35 mg/kg.

Turning to `Cc1cc(=O)oc2c1c1oc(C(=O)[O-])cc(=O)c1c1oc(C(=O)[O-])cc(=O)c21.[Na+].[Na+]`, the ED50 was 4.24 mg/kg.

As to `CCCCc1c2oc(C(=O)[O-])cc(=O)c2cc2c(=O)cc(C(=O)[O-])oc12.[Na+].[Na+]`, the ED50 is 0.05 mg/kg.

On to `C=CCc1c(OC)c2c(=O)cc(C(=O)[O-])oc2c2c(=O)cc(C(=O)[O-])oc12.[Na+].[Na+]`, for which the ED50 is 0.22 mg/kg.

A further assay has as its system Rattus norvegicus. Put plainly: Antiallergic activity in sensitized Sprague-Dawley rat assessed as inhibition of passive cutaneous anaphylaxis at 1 mg/kg, iv. The class given is functional.
Settings: not given
Put shortly: as §1
Take `CCCc1c2oc(C(=O)[O-])cc(=O)c2c(OC)c2c(=O)cc(C(=O)[O-])oc12.[Na+].[Na+]`: the inhibition in vivo (in general, how much of the control response was suppressed) at 1 mg/kg came out at 100%.
